Measured values from ChEMBL document CHEMBL1133744, “Synthesis and biological evaluation of bombesin constrained analogues” (J Med Chem, 2000).
pEC50, pKi: −log10 of the molar value.

Columns and labels:
[1] = target: Gastrin-releasing peptide receptor (Rattus norvegicus, UniProt P52500); assay: In vitro binding affinity against bombesin / GRP receptors on rat pancreatic acini.
Outline: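 Male Wistar rat dispersed pancreatic acini (about 1 mg/mL protein) incubated 60 min at 37 °C with 20 pM (3-[125I]iodotyrosyl15)GRP and varying analogue; pellet centrifuged at 10000g, washed twice, counted. Nonspecific binding with 10 μM unlabeled BN. Specific binding as %, mean ± SD of three experiments in duplicate.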

[2] = organism: Rattus norvegicus; assay: Compound was tested for stimulating amylase secretion on rat pancreatic acini.; assay type: functional, organism-based
Outline: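 Dispersed pancreatic acini from male Wistar rats (200-300 g), about 1 mg protein/mL, incubated 30 min at 37 °C in HEPES pH 7.4 buffer with 1% BSA; amylase by Phadebas method, expressed as % of maximal BN response. Antagonism: varying analogue with 1 nM BN. Duplicate incubations.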

[3] = Compound was tested for stimulating [3H]-thymidine accumulation in Swiss 3T3 cells.; assay type: functional, cell-based; conditions: Mus musculus, NIH3T3, 24 h
Outline: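 Swiss 3T3 cells seeded 10⁵/well, 24 h in medium with 0.2% BSA without serum, then 24 h in DMEM/0.2% BSA; treated 24 h at 37 °C with varying analogue alone or with 10^-7 M BN, then 0.5 μCi [3H]thymidine for 2 h; TCA-precipitable radioactivity after NaOH solubilization. Agonism tested up to 10^-6 M.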

[4] = Binding affinity against BN (bombesin) / GRP receptors in Swiss 3T3 cells; assay type: cell-based, Mus musculus
Outline: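 Intact Swiss 3T3 cells (seeded 10⁵/well, 24 h in serum-free medium with 0.2% BSA) incubated 1 h at 22 °C in DMEM/0.2% BSA with 20 pM (3-[125I]iodotyrosyl15)GRP and varying compound; washed with cold PBS/0.2% BSA, NaOH-solubilized, radioactivity counted. Nonspecific binding with 10 μM BN. Duplicates, at least three separate trials.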

Sequence of Gastrin-releasing peptide receptor (P52500 whole entry): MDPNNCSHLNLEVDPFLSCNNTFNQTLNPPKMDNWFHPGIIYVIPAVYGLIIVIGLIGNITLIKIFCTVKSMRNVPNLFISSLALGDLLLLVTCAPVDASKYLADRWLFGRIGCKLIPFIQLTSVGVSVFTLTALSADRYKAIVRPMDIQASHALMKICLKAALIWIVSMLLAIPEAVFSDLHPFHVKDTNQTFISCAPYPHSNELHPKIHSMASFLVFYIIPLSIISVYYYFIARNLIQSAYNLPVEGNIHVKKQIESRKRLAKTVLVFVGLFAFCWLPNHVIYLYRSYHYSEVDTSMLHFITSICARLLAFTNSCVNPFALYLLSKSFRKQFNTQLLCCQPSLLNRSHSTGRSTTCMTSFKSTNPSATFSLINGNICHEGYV

| SMILES | pKi [1] | pEC50 [2] | pEC50 [3] | pKi [4] |
| --- | --- | --- | --- | --- |
| CC(C)C[C@H](NC(=O)[C@H](CC(C)C)NC(=O)[C@H](Cc1c[nH]cn1)NC(=O)CN1C(=O)[C@@H](NC(=O)[C@H](C)NC(=O)[C@H](Cc2c[nH]c3ccccc23)NC(=O)[C@H](CCC(N)=O)NC(=O)[C@H](N)Cc2ccccc2)N=C(c2ccccc2)c2ccccc21)C(N)=O | 6.30 |  |  |  |
| COC(=O)[C@H](CC(C)C)NC(=O)[C@H](Cc1c[nH]cn1)NC(=O)CN1CCCC[C@H](NC(=O)[C@H](C)NC(=O)[C@H](Cc2c[nH]c3ccccc23)NC(=O)[C@H](CCC(N)=O)NC(=O)CCc2ccc(O)cc2)C1=O | 8.51 |  |  | 8.92 |
| COC(=O)[C@H](CC(C)C)NC(=O)[C@H](Cc1c[nH]cn1)NC(=O)CN1CCCC[C@H](NC(=O)[C@H](C)NC(=O)[C@H](Cc2c[nH]c3ccccc23)NC(=O)[C@H](CCC(N)=O)NC(=O)[C@H](N)Cc2ccccc2)C1=O | 8.28 |  |  | 8.70 |
| CC(C)C[C@H](NC(=O)[C@H](CC(C)C)NC(=O)[C@H](Cc1c[nH]cn1)NC(=O)CN1CCCC[C@H](NC(=O)[C@H](C)NC(=O)[C@H](Cc2c[nH]c3ccccc23)NC(=O)[C@H](CCC(N)=O)NC(=O)CCc2ccc(O)cc2)C1=O)C(N)=O | 8.74 | 10.30 | 9.70 | 8.70 |
| CC(C)C[C@H](NC(=O)[C@H](CC(C)C)NC(=O)[C@H](Cc1c[nH]cn1)NC(=O)CNC(=O)[C@@H](NC(=O)[C@H](C)NC(=O)[C@H](Cc1c[nH]c2ccccc12)NC(=O)[C@H](CCC(N)=O)NC(=O)C(N)Cc1ccccc1)C(C)C)C(N)=O (stereo in doubt) [listing 2 of 3 here] |  |  |  | 8.20 |
| CCCCC(O)[C@@H](CC(C)C)NC(=O)[C@H](Cc1c[nH]cn1)NC(=O)CN1CCCC[C@H](NC(=O)[C@H](C)NC(=O)[C@H](Cc2c[nH]c3ccccc23)NC(=O)[C@H](CCC(N)=O)NC(=O)CCc2ccc(O)cc2)C1=O (some centres undefined) | 8.42 |  |  | 9.10 |
| CC(C)C[C@@H](NC(=O)[C@H](Cc1c[nH]cn1)NC(=O)CN1CCCC[C@H](NC(=O)[C@H](C)NC(=O)[C@H](Cc2c[nH]c3ccccc23)NC(=O)[C@H](CCC(N)=O)NC(=O)[C@H](N)Cc2ccccc2)C1=O)C(=O)NO | 6.90 |  |  | 7.28 |
| CC(C)C[C@@H](NC(=O)[C@H](Cc1c[nH]cn1)NC(=O)CN1CCCC[C@H](NC(=O)[C@H](C)NC(=O)[C@H](Cc2c[nH]c3ccccc23)NC(=O)[C@H](CCC(N)=O)NC(=O)CCc2ccc(O)cc2)C1=O)C(=O)NO | 7.89 |  |  | 7.96 |
| CCCCC(O)[C@@H](CC(C)C)NC(=O)[C@H](Cc1c[nH]cn1)NC(=O)CN1CCCC[C@H](NC(=O)[C@H](C)NC(=O)[C@H](Cc2c[nH]c3ccccc23)NC(=O)[C@H](CCC(N)=O)NC(=O)[C@H](N)Cc2ccccc2)C1=O (some centres undefined) | 8.05 |  |  | 8.70 |

Second part, led by results:

| pKi [1] | pEC50 [2] | pEC50 [3] | SMILES | pKi [4] |
| --- | --- | --- | --- | --- |
|  | 10.52 | 10.10 | CC(C)C[C@H](NC(=O)[C@H](CC(C)C)NC(=O)[C@H](Cc1c[nH]cn1)NC(=O)CNC(=O)[C@@H](NC(=O)[C@H](C)NC(=O)[C@H](Cc1c[nH]c2ccccc12)NC(=O)[C@H](CCC(N)=O)NC(=O)C(N)Cc1ccccc1)C(C)C)C(N)=O (stereo in doubt) [listing 1 of 3 here] |  |
| 6.65 |  |  | CC(C)C[C@H](NC(=O)[C@H](CC(C)C)NC(=O)[C@H](Cc1cnc[nH]1)NC(=O)CN1CC[C@H](NC(=O)[C@H](C)NC(=O)[C@H](Cc2c[nH]c3ccccc23)NC(=O)[C@H](CCC(N)=O)NC(=O)[C@H](N)Cc2ccccc2)C1=O)C(N)=O |  |
| 5.65 |  |  | CC(C)C[C@H](NC(=O)[C@H](CC(C)C)NC(=O)[C@H](Cc1cnc[nH]1)NC(=O)c1ccc(NC(=O)[C@H](C)NC(=O)[C@H](Cc2c[nH]c3ccccc23)NC(=O)[C@H](CCC(N)=O)NC(=O)[C@H](N)Cc2ccccc2)cc1)C(N)=O |  |
| 6.19 |  |  | CC(C)C[C@H](NC(=O)[C@H](CC(C)C)NC(=O)[C@H](Cc1cnc[nH]1)NC(=O)c1ccccc1NC(=O)[C@H](C)NC(=O)[C@H](Cc1c[nH]c2ccccc12)NC(=O)[C@H](CCC(N)=O)NC(=O)[C@H](N)Cc1ccccc1)C(N)=O |  |
| 8.77 | 9.66 | 10.70 | CC(C)C[C@H](NC(=O)[C@H](CC(C)C)NC(=O)[C@H](Cc1c[nH]cn1)NC(=O)CN1CCCC[C@H](NC(=O)[C@H](C)NC(=O)[C@H](Cc2c[nH]c3ccccc23)NC(=O)[C@H](CCC(N)=O)NC(=O)[C@H](N)Cc2ccccc2)C1=O)C(N)=O | 9.00 |
| 6.52 |  |  | CC(C)C[C@H](NC(=O)[C@H](CC(C)C)NC(=O)[C@H](Cc1cnc[nH]1)NC(=O)c1cccc(NC(=O)[C@H](C)NC(=O)[C@H](Cc2c[nH]c3ccccc23)NC(=O)[C@H](CCC(N)=O)NC(=O)[C@H](N)Cc2ccccc2)c1)C(N)=O |  |
| 8.49 |  |  | CC(C)C[C@H](NC(=O)[C@H](CC(C)C)NC(=O)[C@H](Cc1c[nH]cn1)NC(=O)CNC(=O)[C@@H](NC(=O)[C@H](C)NC(=O)[C@H](Cc1c[nH]c2ccccc12)NC(=O)[C@H](CCC(N)=O)NC(=O)C(N)Cc1ccccc1)C(C)C)C(N)=O (stereo in doubt) [listing 3 of 3 here] |  |
